# The sample as a whole holds a higher share of hits than the screen did.
# Bfl-1 A1 inh – inhibitors of the anti-apoptotic protein A1, read as caspase activation; 330,000 compounds, 0.066% hits; caspase activation, % (concentration not given with the values); MEF A1-2A-BIM cells, Caspase-Glo 3/7 luminescence, 3 h; percent of clofoctol response, vehicle zero;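 active = over half of replicate activation scores above 10%, or exactly half above 10 with the replicate mean above 10; inconclusive = replicate mean below 10 yet half the replicates above 10; inactive = over half of replicates below 10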
# UPR CHOP act – activators of apoptotic arm of unfolded protein response (CHOP); CHO-CHOP luciferase reporter, UPR activation, luminescence; percent of tunicamycin response over DMSO baseline; activation, % at 10 µM; 330,000 compounds, 0.34% hits;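 active = at 10 µM dose, activation of 40% or more, normalized to positive control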;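 note: 100% = tunicamycin at 10 µg/mL and 0% = DMSO alone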
#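 System: CHO-CHOP luciferase reporter cell line; amount: 500 cells/well; buffer or medium: F12 medium containing 10% fetal bovine serum; incubation: 6 h compound exposure at 37 °C after overnight seeding; measured by: luciferase luminescence after 10 min with Steady-Glo reagent; evaluation: % reporter activation, DMSO baseline versus tunicamycin full activation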
# UPR XBP1 act – activators of adaptive arm of unfolded protein response (XBP1); activation, % at 20 µM; 330,000 compounds, 0.33% hits; CHO-XBP1 luciferase reporter, IRE1-XBP1 UPR activation, luminescence; percent of tunicamycin response, DMSO as zero;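 active = versus positive control, 20 µM dose yields 30% or more activation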;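 note: 100% = tunicamycin at 10 µg/mL and 0% = DMSO only wells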
#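 Assay system: CHO-XBP1 luciferase reporter cells; Schedule: 6 h treatment, 37 °C; Detection: glow luminescence from Steady-Glo reagent; Benchmarks: high control tunicamycin 10 µg/mL final, low control DMSO vehicle only.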
# CHOP inh – blocks CHOP induction under ER stress; CHO-K1 CHOP-promoter luciferase, tunicamycin-induced, 15-18 h; inhibition, % at 10 µM; 220,000 compounds, 3.8% hits; AID 2732;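 active = compounds that reduced the stress-induced luciferase reporter signal by more than about 70% of percent inhibition, limit read from the data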;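 note: 0% = tunicamycin plus vehicle and 100% = wells without tunicamycin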
# CHOP inh conf – confirmation of CHOP induction inhibitors; AID 504437; shares compounds with CHOP inh; inhibition, % at 10 µM; 2,100 compounds, 45% hits; CHO-CHOP promoter luciferase reporter, tunicamycin-induced, luminescence;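 active = mean of three repeat readings of reporter signal inhibition above a set limit, cut at about 70% in these data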;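 note: 0% = tunicamycin plus vehicle and 100% = wells lacking tunicamycin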
# * hit, by the source's call; ? = inconclusive; / = no result shown.
SMILES,Bfl-1 A1 inh,UPR CHOP act,UPR XBP1 act,CHOP inh,CHOP inh conf
O=C(NCc1cccs1)C1CCN(S(=O)(=O)c2cccc([N+](=O)[O-])c2)CC1,0,-2,-2,/,/
O=C(COc1ccc2ccccc2c1)NN1C(=O)c2ccccc2C1=O,1,-1,-2,19,/
Cc1ccc2sc3ccc(NC(=O)c4ccccc4Cl)cc3c(=O)c2c1,1,10,3,17,/
Nc1cccc2c1C(=O)N(C(=O)/C=C/c1cccc(F)c1)C2=O,0,14,3,103*,127*
Cc1ccccc1CS(=O)(=O)Cc1ccc(C(=O)NCCCN2CCCC2=O)o1,0,1,1,73*,/
Cc1ccc(-c2nc3ccccc3[nH]2)cc1NC(=O)c1ccc2c(c1)OCO2,0,3,7,9,/
N#C/C(=C/c1cn(-c2ccccc2)nc1-c1cccc(OCc2ccccc2)c1)C(=O)NCCCn1ccnc1,0,5,0,2,/
Cc1cc(C)nc(-n2cc(C(=O)c3cc(F)ccc3O)cn2)n1,0,0,0,97*,27
COc1ccc(-n2c(=S)[nH]c3cc(C(=O)NCc4ccco4)ccc3c2=O)cc1OC,0,0,-2,-8,/
Cc1cccc(Nc2nc(N3CCCC3)nc(N3CCCC3)n2)c1,0,1,2,65,/
Cc1ccc2c(C)nc(Nc3nc(CSc4nc5ccccc5[nH]4)cc(=O)[nH]3)nc2c1,0,-4,1,104*,106*
NC(=S)N=Nc1c(O)[nH]c2c(Br)cc(Br)cc12,0,2,-2,98*,7
CC1=CC(C)(C)Nc2ccc(OC(=O)CCN3C(=O)c4ccccc4C3=O)cc21,1,-5,-7,108*,-220
O=C(Nc1nc2ccccc2s1)C1CC(=O)N(c2ccc(Br)cc2)C1 (configuration not stated),0,-1,-2,96*,13
CN(C)c1ccc(C(CNS(=O)(=O)c2ccc(F)c(F)c2)c2c[nH]c3ccccc23)cc1 (configuration not stated),0,2,-2,110*,116*
CC1CCN(S(=O)(=O)c2ccc(Cl)cc2Br)CC1,1,-1,1,78*,/
COc1ccccc1NCC(O)COc1ccc(C(C)(C)C)cc1 (configuration not stated),0,-1,-1,105*,120*
COc1cccc(-n2nnnc2S(C)(=O)=O)c1,3,-11,-8,113*,115*
N#C/C(=C/c1ccc(N2CCCCC2)o1)c1cccc(F)c1,1,20,6,103*,20
CCCCCc1c(C)nc(NCc2ccccc2)[nH]c1=O,1,-1,0,109*,134*
CCOc1ccccc1N1CCN(S(=O)(=O)c2ccc3c4c(cccc24)C(=O)N3)CC1,0,-1,-1,99*,9
CCCCN(C(=O)c1ccc(S(=O)(=O)N(C)C)cc1)c1ccccc1,0,-2,-1,20,/
O=C(Nc1ccc2cn[nH]c2c1)c1c(Cl)cccc1Cl,0,-2,2,43,/
O=C(Nc1cccc(Cl)c1)c1ccc(Cn2cc(Cl)cn2)cc1,-1,5,1,16,/
O=C(CSc1nc2cc([N+](=O)[O-])ccc2n1-c1ccccc1)NCc1ccc2c(c1)OCO2,-1,3,0,-44,/
SMILES,Bfl-1 A1 inh,UPR CHOP act,UPR XBP1 act,CHOP inh,CHOP inh conf
CC(C)CCN(C(=O)Cc1ccc(Cl)c(Cl)c1)c1c(N)n(Cc2ccccc2)c(=O)[nH]c1=O,12*,7,8,103*,108*
CCOC(=O)c1ccc2c(c1)nc(SC/C(O)=C(\C#N)c1nc3ccccc3[nH]1)n2CC,1,1,2,99*,46
COc1ccccc1NC(=O)Cn1ncc2c1-c1ccccc1OC2,1,0,-1,16,/
O=c1oc2ccccc2c(Cl)c1CN1CCCCC1,0,-10,-10,107*,123*
O=C(ONc1ccc(N=NC(=O)c2ccccc2O)cc1)c1ccccc1,-14,-2,-4,107*,132*
CCc1ccc(NC(=O)Nn2cnnc2)cc1,1,2,-3,/,/
CSc1nc2c(cc1C#N)CCC2,0,1,-1,23,/
COc1cccc(NCc2cc(=O)oc3cc(C)c(O)cc23)c1,0,1,-3,/,/
Cc1ccc(-n2c(C)cc(C3N=C(N)Nc4nc5ccccc5n43)c2C)c(C)c1 (configuration not stated),0,-2,0,100*,62
Cc1ccc(C)c(Cn2nnc(C(=O)Nc3ccc4c(c3)OCCO4)c2N)c1,0,5,0,/,/
CCN(CC)C(=O)N1c2ccccc2Sc2ccccc21,0,0,-1,/,/
COc1ccccc1Nc1nc(-c2sc(NC(=O)c3ccccc3)nc2C)cs1,-6,0,0,36,/
O=Nc1c(O)n(Cc2ccc(Cl)c(Cl)c2)c2ccccc12,0,-1,2,107*,4
CN(CCc1ccccn1)C(=O)CCC1CCCN(C(=O)c2c3c(nn2C)CCCC3)C1 (configuration not stated),3,0,-3,-17,/
COc1ccc(CC(=O)Nc2cccc(-c3nnc(-c4cccc(C)c4)o3)c2)cc1OC,-1,-5,-7,/,113*
COc1ccc(C2CC(c3c(-c4ccccc4)c4cc(Cl)ccc4[nH]c3=O)=NN2S(C)(=O)=O)cc1OC (configuration not stated),0,-3,5,108*,125*
Oc1[nH]c2ccccc2c1N=NC(=S)NCCc1ccccc1,1,/,/,105*,76*
COc1ccc2c3c(cccc13)C(=O)N(O)C2=O,0,/,/,102*,108*
Cc1cc(-c2cc(-c3ccc(Cl)cc3)nc(N)c2C#N)co1,1,-3,2,106*,-48
COc1ccc2c(Cl)c(C(=O)N/N=C/c3ccc4c(c3)OCO4)sc2c1,0,0,1,107*,45
CCOc1ccccc1NC(=O)CCSc1nc2n[nH]c(C)c2c(=N)n1-c1ccccc1Cl,0,7,110*,101*,10
Cc1ccc(SCCNS(=O)(=O)c2ccc(F)cc2)cc1,0,2,-1,97*,6
O=C(/C=C/c1ccccc1Cl)c1ccc(O)cc1,-4,3,6,-48,/
COc1cccc(C(=O)Nc2ccccc2C(=O)NCC2CCCO2)c1 (configuration not stated),1,2,-2,/,/
CCOC(=O)CN1C(c2ccc(O)cc2)Nc2ccc(Br)cc2C1c1ccccc1 (configuration not stated),-1,3,-1,108*,119*
Cc1nc([N+](=O)[O-])c(C(=O)OCc2ccccc2C#N)n1C,2,-1,1,-6,/
COc1cccc(/C=C/C(=O)Nc2ccc(C(=O)Nc3cccc(S(N)(=O)=O)c3)cc2)c1OC,0,1,5,/,/

# Compound activity (PubChem)
